# Several values for one entry are separate records, joined by “and”; a condition that tells them apart may be missing. Equal values may be shown once. Read-outs that look alike come from different tables or passages of the source.
# Experiments:
# [1] = Safety assessments and adverse events after single-dose capmatinib; format: in vivo, human; details: for AEs, any primary system organ class: regardless of study drug relationship
# How it was run: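 Single oral 200 mg dose; participants confined from day −1 to day 4. Haematology, chemistry, coagulation and urinalysis at screening, baseline, days 1–2 and end of treatment; vital signs on days 1–3. Triplicate 12-lead ECGs. AEs/SAEs recorded with severity and relatedness, graded per CTCAE v4.03. Phone follow-up at 30 days post-dose.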
# [2] = repeated administration of 400-mg BID tablets; cited from earlier work
# plasma protein = details: cited from earlier work
# [3] = healthy participants, cited from earlier work
# MET = MET inhibitor; cited from earlier work
compound,measurement,setting,value
CNC(=O)c1ccc(-c2cnc3ncc(Cc4ccc5ncccc5c4)n3n2)cc1F [capmatinib],Gastrointestinal disorders,[1]; mild (n = 7),0 n (%)
same,General disorders and administration site conditions,[1]; mild (n = 7),1 (14.3) n (%)
same,Headache,[1]; mild (n = 7),1 (14.3) n (%)
same,Hypoglycaemia,[1]; mild (n = 7),1 (14.3) n (%)
same,Medical device site dermatitis,[1]; mild (n = 7),1 (14.3) n (%)
same,Metabolism and nutrition disorders,[1]; mild (n = 7),1 (14.3) n (%)
same,Nausea,[1]; mild (n = 7),0 n (%)
same,Nervous system disorders,[1]; mild (n = 7),1 (14.3) n (%)
same,Vertigo,[1]; mild (n = 7),1 (14.3) n (%)
same,"AEs, any primary system organ class, maximum Grade 1",[1]; moderate (n = 8),2 (25.0) n (%)
same,"AEs, any primary system organ class, maximum Grade 2",[1]; moderate (n = 8),0 n (%)
same,Diarrhoea,[1]; moderate (n = 8),0 n (%)
same,Dizziness,[1]; moderate (n = 8),1 (12.5) n (%)
same,Ear and labyrinth disorders,[1]; moderate (n = 8),0 n (%)
same,Flatulence,[1]; moderate (n = 8),0 n (%)
same,Gastrointestinal disorders,[1]; moderate (n = 8),2 (25.0) n (%)
same,General disorders and administration site conditions,[1]; moderate (n = 8),0 n (%)
same,Headache,[1]; moderate (n = 8),1 (12.5) n (%)
same,Hypoglycaemia,[1]; moderate (n = 8),0 n (%)
same,Medical device site dermatitis,[1]; moderate (n = 8),0 n (%)
same,Metabolism and nutrition disorders,[1]; moderate (n = 8),0 n (%)
same,Nausea,[1]; moderate (n = 8),2 (25.0) n (%)
same,Nervous system disorders,[1]; moderate (n = 8),1 (12.5) n (%)
same,Vertigo,[1]; moderate (n = 8),0 n (%)
same,"AEs, any primary system organ class, maximum Grade 1",[1]; normal (n = 10),0 n (%)
same,"AEs, any primary system organ class, maximum Grade 2",[1]; normal (n = 10),0 n (%)
same,Diarrhoea,[1]; normal (n = 10),0 n (%)
same,Dizziness,[1]; normal (n = 10),0 n (%)
same,Ear and labyrinth disorders,[1]; normal (n = 10),0 n (%)
same,Flatulence,[1]; normal (n = 10),0 n (%)
same,Gastrointestinal disorders,[1]; normal (n = 10),0 n (%)
same,General disorders and administration site conditions,[1]; normal (n = 10),0 n (%)
same,Headache,[1]; normal (n = 10),0 n (%)
same,Hypoglycaemia,[1]; normal (n = 10),0 n (%)
same,Medical device site dermatitis,[1]; normal (n = 10),0 n (%)
same,Metabolism and nutrition disorders,[1]; normal (n = 10),0 n (%)
same,Nausea,[1]; normal (n = 10),0 n (%)
same,Nervous system disorders,[1]; normal (n = 10),0 n (%)
same,Vertigo,[1]; normal (n = 10),0 n (%)
same,"AEs, any primary system organ class",[1]; all participants (N = 31),6 n (%) and 6 (19.4) n (%)
same,"AEs, any primary system organ class",[1]; mild (n = 7),3 (42.9) n (%)
same,"AEs, any primary system organ class",[1]; moderate (n = 8),2 (25.0) n (%)
same,"AEs, any primary system organ class",[1]; normal (n = 10),0 n (%)
same,"AEs, any primary system organ class",[1]; severe (n = 6),1 (16.7) n (%)
same,"AEs, any primary system organ class, maximum Grade 1",[1]; severe (n = 6),1 (16.7) n (%)
same,"AEs, any primary system organ class, maximum Grade 2",[1]; severe (n = 6),0 n (%)
same,Diarrhoea,[1]; severe (n = 6),1 (16.7) n (%)
same,Dizziness,[1]; severe (n = 6),0 n (%)
same,Ear and labyrinth disorders,[1]; severe (n = 6),0 n (%)
same,Flatulence,[1]; severe (n = 6),1 (16.7) n (%)
same,Gastrointestinal disorders,[1]; severe (n = 6),1 (16.7) n (%)
same,General disorders and administration site conditions,[1]; severe (n = 6),0 n (%)
same,Headache,[1]; severe (n = 6),0 n (%)
same,Hypoglycaemia,[1]; severe (n = 6),0 n (%)
same,Medical device site dermatitis,[1]; severe (n = 6),0 n (%)
same,Metabolism and nutrition disorders,[1]; severe (n = 6),0 n (%)
same,Nausea,[1]; severe (n = 6),0 n (%)
same,Nervous system disorders,[1]; severe (n = 6),0 n (%)
same,Vertigo,[1]; severe (n = 6),0 n (%)
same,tolerability,"[1]; single dose, mild, moderate, severe hepatic impairment and normal hepatic function",well tolerated
same,"changes in chemistry parameters, QTcF or other ECG parameters",[1]; single oral dose 200 mg,No clinically relevant changes
same,changes in haematological parameters,[1]; single oral dose 200 mg,Minimal changes
same,steady state GM accumulation ratio,[2],1.4
same,bound to plasma protein,plasma protein,96%
same,tolerability,"[3]; single dose of 600 mg, tablet formulation",tolerated
same,PK dose linearity,"[3]; tablets, single dose of 200–600 mg",linear
same,IC50,MET,0.6 nM
